Data published in ChEMBL document CHEMBL5303300, “EUbOPEN Chemogenomics Library - Multiplex” (2023).
Where “and” joins values, the source holds several entries; their conditions need not be identical. Equal values may be shown once.

Tested on: HEK-293T
Test: Multiplex assay against HEK293T
Type: toxicity, cell-based
Conditions: human, number of replicates 2
Procedure, shortened: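 Imaging took place on a CQ1 microscope at 37°C and 5% CO2 once compound had been added to live cells stained at seeding with Hoechst33342, BioTracker Green Microtubule Cytoskeleton Dye, MitoTracker Red and Annexin V Alexa Fluor 680. CellPathfinder machine-learning gating classed cells as Hoechst high-intensity objects or normal cells, classed normal cells as having healthy, pyknosed or fragmented nuclei, and classed pyknosed cells as mitotic or apoptotic. Tubulin, mitochondrial-mass and membrane-permeability phenotypes are per cents of the healthy-nucleus cells.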

[1] = 12 h, 1 µM, compound concentration 1 uM
[2] = 12 h, 10 µM, compound concentration 10 uM
[3] = 24 h, 1 µM, compound concentration 1 uM
[4] = 24 h, 10 µM, compound concentration 10 uM
[5] = 48 h, 1 µM, compound concentration 1 uM
[6] = 48 h, 10 µM, compound concentration 10 uM

In the case of `CC1=C(C)C(=O)C(C(CCCCCC(=O)O)c2ccccc2)=C(C)C1=O` (configuration not stated) [SERATRODAST], the “Population Apoptotic (%)” value [1] is reported as 63% and 56%, the “Population Fragmented Nuclei (%)” value [1] is reported as 4% and 5% and the “Population Healthy Nuclei (%)” value [1] is reported as 78% and 82%. The “Population Hoechst High Intensity Objects (%)” value [1] was 12% and 8%, the “Population Membrane Permeable-Phenotype (%)” value [1] was 2% and 0% and the “Population Mitochondria Different-Phenotype (%)” value [1] was 18% and 13%. The “Population Mitotic Cells (%)” value [1] was 36% and 43%, the “Population Normal (%)” value [1] was 87% and 91% and the “Population Pyknosed Nuclei (%)” value [1] was 17% and 12%. The “Population Tubulin-Different-Phenotype (%)” value [1] was 49% and 39%, the “Total Cell Count” value [1] was 511 and 624 and the “Population Apoptotic (%)” value [2] was 47% and 51%. For the same molecule, the “Population Fragmented Nuclei (%)” value [2] was 4% and 5%, the “Population Healthy Nuclei (%)” value [2] was 87% and 85% and the “Population Hoechst High Intensity Objects (%)” value [2] was 7%. The “Population Membrane Permeable-Phenotype (%)” value [2] was 4% and 2%, the “Population Mitochondria Different-Phenotype (%)” value [2] was 8% and 11% and the “Population Mitotic Cells (%)” value [2] was 52% and 48%. For the same molecule, the “Population Normal (%)” value [2] was 92%, the “Population Pyknosed Nuclei (%)” value [2] was 7% and 9% and the “Population Tubulin-Different-Phenotype (%)” value [2] was 39% and 43%. The “Total Cell Count” value [2] was 857 and 708, the “Population Apoptotic (%)” value [3] was 52% and 55% and the “Population Fragmented Nuclei (%)” value [3] was 6% and 7%. For the same molecule, the “Population Healthy Nuclei (%)” value [3] was 79% and 81%, the “Population Hoechst High Intensity Objects (%)” value [3] was 9% and the “Population Membrane Permeable-Phenotype (%)” value [3] was 1%. The “Population Mitochondria Different-Phenotype (%)” value [3] was 3%, the “Population Mitotic Cells (%)” value [3] was 47% and 44% and the “Population Normal (%)” value [3] was 90%. The “Population Pyknosed Nuclei (%)” value [3] was 13% and 10%, the “Population Tubulin-Different-Phenotype (%)” value [3] was 19% and 16% and the “Total Cell Count” value [3] was 827 and 1038. The “Population Apoptotic (%)” value [4] was 28% and 42%, the “Population Fragmented Nuclei (%)” value [4] was 8% and 7% and the “Population Healthy Nuclei (%)” value [4] was 86%. For the same molecule, the “Population Hoechst High Intensity Objects (%)” value [4] was 9% and 6%, the “Population Membrane Permeable-Phenotype (%)” value [4] was 6% and 3% and the “Population Mitochondria Different-Phenotype (%)” value [4] was 3% and 4%. The “Population Mitotic Cells (%)” value [4] was 71% and 57%, the “Population Normal (%)” value [4] was 90% and 93% and the “Population Pyknosed Nuclei (%)” value [4] was 4% and 6%. The “Population Tubulin-Different-Phenotype (%)” value [4] was 29% and 35%, the “Total Cell Count” value [4] was 1313 and 975 and the “Population Apoptotic (%)” value [5] was 22% and 13%. For the same molecule, the “Population Fragmented Nuclei (%)” value [5] was 15% and 14%, the “Population Healthy Nuclei (%)” value [5] was 81% and 83% and the “Population Hoechst High Intensity Objects (%)” value [5] was 8%. The “Population Membrane Permeable-Phenotype (%)” value [5] was 4% and 5%, the “Population Mitochondria Different-Phenotype (%)” value [5] was 1% and 0% and the “Population Mitotic Cells (%)” value [5] was 77% and 86%. For the same molecule, the “Population Normal (%)” value [5] was 91%, the “Population Pyknosed Nuclei (%)” value [5] was 3% and 2% and the “Population Tubulin-Different-Phenotype (%)” value [5] was 5%. For the same molecule, the “Total Cell Count” value [5] was 2229 and 2490, the “Population Apoptotic (%)” value [6] was 6% and 13% and the “Population Fragmented Nuclei (%)” value [6] was 25% and 16%. For the same molecule, the “Population Healthy Nuclei (%)” value [6] was 73% and 80%, the “Population Hoechst High Intensity Objects (%)” value [6] was 9% and 8% and the “Population Membrane Permeable-Phenotype (%)” value [6] was 11% and 5%. The “Population Mitochondria Different-Phenotype (%)” value [6] was 0%, the “Population Mitotic Cells (%)” value [6] was 93% and 86% and the “Population Normal (%)” value [6] was 91%. The “Population Pyknosed Nuclei (%)” value [6] was 1% and 2%, the “Population Tubulin-Different-Phenotype (%)” value [6] was 15% and 21% and the “Total Cell Count” value [6] was 3510 and 2285.

In the case of `CC(C)N1CCN(Cc2cnc(-c3cc(-c4cccc5[nH]ccc45)cc4[nH]ncc34)o2)CC1` [NEMIRALISIB], the “Population Apoptotic (%)” value [1] is reported as 45% and 59%, the “Population Fragmented Nuclei (%)” value [1] is reported as 5% and 3% and the “Population Healthy Nuclei (%)” value [1] is reported as 77% and 74%. For the same molecule, the “Population Hoechst High Intensity Objects (%)” value [1] was 12% and 13%, the “Population Membrane Permeable-Phenotype (%)” value [1] was 4% and 2% and the “Population Mitochondria Different-Phenotype (%)” value [1] was 18% and 22%. The “Population Mitotic Cells (%)” value [1] was 54% and 40%, the “Population Normal (%)” value [1] was 87% and 86% and the “Population Pyknosed Nuclei (%)” value [1] was 16% and 21%. The “Population Tubulin-Different-Phenotype (%)” value [1] was 69% and 70%, the “Total Cell Count” value [1] was 748 and 665 and the “Population Apoptotic (%)” value [2] was 62% and 64%. The “Population Fragmented Nuclei (%)” value [2] was 2% and 3%, the “Population Healthy Nuclei (%)” value [2] was 87% and 84% and the “Population Hoechst High Intensity Objects (%)” value [2] was 11% and 7%. The “Population Membrane Permeable-Phenotype (%)” value [2] was 5% and 3%, the “Population Mitochondria Different-Phenotype (%)” value [2] was 46% and 61% and the “Population Mitotic Cells (%)” value [2] was 37% and 35%. For the same molecule, the “Population Normal (%)” value [2] was 88% and 92%, the “Population Pyknosed Nuclei (%)” value [2] was 9% and 12% and the “Population Tubulin-Different-Phenotype (%)” value [2] was 98%. For the same molecule, the “Total Cell Count” value [2] was 425 and 404, the “Population Apoptotic (%)” value [3] was 52% and 61% and the “Population Fragmented Nuclei (%)” value [3] was 10% and 6%. For the same molecule, the “Population Healthy Nuclei (%)” value [3] was 75% and 74%, the “Population Hoechst High Intensity Objects (%)” value [3] was 9% and 11% and the “Population Membrane Permeable-Phenotype (%)” value [3] was 2%. For the same molecule, the “Population Mitochondria Different-Phenotype (%)” value [3] was 7% and 8%, the “Population Mitotic Cells (%)” value [3] was 47% and 38% and the “Population Normal (%)” value [3] was 90% and 88%. For the same molecule, the “Population Pyknosed Nuclei (%)” value [3] was 13% and 19%, the “Population Tubulin-Different-Phenotype (%)” value [3] was 40% and 42% and the “Total Cell Count” value [3] was 1140 and 951. The “Population Apoptotic (%)” value [4] was 50% and 57%, the “Population Fragmented Nuclei (%)” value [4] was 3% and the “Population Healthy Nuclei (%)” value [4] was 85% and 78%. The “Population Hoechst High Intensity Objects (%)” value [4] was 18% and 14%, the “Population Membrane Permeable-Phenotype (%)” value [4] was 3% and the “Population Mitochondria Different-Phenotype (%)” value [4] was 39% and 57%. For the same molecule, the “Population Mitotic Cells (%)” value [4] was 50% and 42%, the “Population Normal (%)” value [4] was 81% and 85% and the “Population Pyknosed Nuclei (%)” value [4] was 11% and 17%. For the same molecule, the “Population Tubulin-Different-Phenotype (%)” value [4] was 94% and 96%, the “Total Cell Count” value [4] was 468 and 473 and the “Population Apoptotic (%)” value [5] was 21% and 33%. The “Population Fragmented Nuclei (%)” value [5] was 17% and 10%, the “Population Healthy Nuclei (%)” value [5] was 78% and 84% and the “Population Hoechst High Intensity Objects (%)” value [5] was 10%. The “Population Membrane Permeable-Phenotype (%)” value [5] was 6% and 2%, the “Population Mitochondria Different-Phenotype (%)” value [5] was 0% and 1% and the “Population Mitotic Cells (%)” value [5] was 78% and 66%. For the same molecule, the “Population Normal (%)” value [5] was 89%, the “Population Pyknosed Nuclei (%)” value [5] was 4% and the “Population Tubulin-Different-Phenotype (%)” value [5] was 19%. The “Total Cell Count” value [5] was 2776 and 2131, the “Population Apoptotic (%)” value [6] was 51% and 60% and the “Population Fragmented Nuclei (%)” value [6] was 8% and 7%. The “Population Healthy Nuclei (%)” value [6] was 84% and 85%, the “Population Hoechst High Intensity Objects (%)” value [6] was 11% and 15% and the “Population Membrane Permeable-Phenotype (%)” value [6] was 6% and 7%. For the same molecule, the “Population Mitochondria Different-Phenotype (%)” value [6] was 28% and 18%, the “Population Mitotic Cells (%)” value [6] was 48% and 40% and the “Population Normal (%)” value [6] was 88% and 84%. The “Population Pyknosed Nuclei (%)” value [6] was 6% and 7%, the “Population Tubulin-Different-Phenotype (%)” value [6] was 86% and 80% and the “Total Cell Count” value [6] was 815 and 665.
